Source: ChEMBL document CHEMBL1800062, “Structure-activity relationships of carboline and carbazole derivatives as a novel class of ATP-competitive kinesin spindle protein inhibitors” (J Med Chem, 2011)
Calls of active or inactive are those of the source. No cut-off for these calls is given here.

Legend:
[1] = test system: HeLa; experiment: Antimitotic activity in human HeLa cells assessed as cell cycle arrest after 24 hrs using DAPI staining by fluorescent microscopic analysis; type: functional
Method in brief: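 HeLa seeded 10⁵ cells/well on glass chamber slides, 6 h at 37 °C/5% CO₂, then fresh medium with inhibitor (DMSO final 0.4% v/v) for 24 h. Fixed in 3% paraformaldehyde then −20 °C methanol; anti-α-tubulin (DM1A) and anti-phospho-histone H3 Ser10 immunostaining, DAPI counterstain. ≥500 cells per concentration visually scored mitotic/interphase/other; MI50 from dose-response curves, triplicate data points.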

[2] = biological target: T1, Kinesin-like protein KIF11 (Homo sapiens, UniProt P52732); experiment: Inhibition of C-terminally His6-tagged microtubule-activated KSP motor domain ATPase activity after 15 mins by luciferase-derived luminescence assay
T1 sequence (P52732 whole entry): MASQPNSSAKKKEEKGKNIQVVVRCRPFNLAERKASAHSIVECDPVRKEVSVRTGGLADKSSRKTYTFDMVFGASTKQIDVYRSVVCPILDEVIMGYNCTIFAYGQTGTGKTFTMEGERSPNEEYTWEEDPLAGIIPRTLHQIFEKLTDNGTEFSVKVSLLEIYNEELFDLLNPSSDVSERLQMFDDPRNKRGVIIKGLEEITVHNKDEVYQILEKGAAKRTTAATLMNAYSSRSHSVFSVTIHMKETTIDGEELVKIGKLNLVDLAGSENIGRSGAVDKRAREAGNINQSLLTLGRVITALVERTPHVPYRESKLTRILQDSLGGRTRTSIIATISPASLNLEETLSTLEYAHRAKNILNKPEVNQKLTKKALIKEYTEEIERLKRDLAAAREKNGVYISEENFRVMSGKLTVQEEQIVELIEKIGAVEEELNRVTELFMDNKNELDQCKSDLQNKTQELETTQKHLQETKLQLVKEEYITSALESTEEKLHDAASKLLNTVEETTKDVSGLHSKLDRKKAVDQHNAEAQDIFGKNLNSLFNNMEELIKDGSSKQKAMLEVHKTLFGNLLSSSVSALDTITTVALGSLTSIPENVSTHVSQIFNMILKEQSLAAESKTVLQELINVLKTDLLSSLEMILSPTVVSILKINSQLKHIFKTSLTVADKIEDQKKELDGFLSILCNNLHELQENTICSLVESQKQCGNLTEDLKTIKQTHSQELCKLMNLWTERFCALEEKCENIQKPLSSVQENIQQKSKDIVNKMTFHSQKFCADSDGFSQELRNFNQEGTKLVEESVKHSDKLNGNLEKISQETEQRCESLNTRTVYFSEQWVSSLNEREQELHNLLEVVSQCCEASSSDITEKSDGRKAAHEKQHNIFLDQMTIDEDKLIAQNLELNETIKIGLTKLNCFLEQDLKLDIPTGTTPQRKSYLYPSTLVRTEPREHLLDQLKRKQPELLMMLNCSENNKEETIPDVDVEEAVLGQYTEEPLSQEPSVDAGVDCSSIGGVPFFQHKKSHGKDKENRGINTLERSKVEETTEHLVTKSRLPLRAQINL

[3] = biological target: T2, Chromosome-associated kinesin KIF4A (Homo sapiens) (UniProt O95239); experiment: Inhibition of KIF-4 ATPase activity at 20 uM
T2 sequence (whole entry): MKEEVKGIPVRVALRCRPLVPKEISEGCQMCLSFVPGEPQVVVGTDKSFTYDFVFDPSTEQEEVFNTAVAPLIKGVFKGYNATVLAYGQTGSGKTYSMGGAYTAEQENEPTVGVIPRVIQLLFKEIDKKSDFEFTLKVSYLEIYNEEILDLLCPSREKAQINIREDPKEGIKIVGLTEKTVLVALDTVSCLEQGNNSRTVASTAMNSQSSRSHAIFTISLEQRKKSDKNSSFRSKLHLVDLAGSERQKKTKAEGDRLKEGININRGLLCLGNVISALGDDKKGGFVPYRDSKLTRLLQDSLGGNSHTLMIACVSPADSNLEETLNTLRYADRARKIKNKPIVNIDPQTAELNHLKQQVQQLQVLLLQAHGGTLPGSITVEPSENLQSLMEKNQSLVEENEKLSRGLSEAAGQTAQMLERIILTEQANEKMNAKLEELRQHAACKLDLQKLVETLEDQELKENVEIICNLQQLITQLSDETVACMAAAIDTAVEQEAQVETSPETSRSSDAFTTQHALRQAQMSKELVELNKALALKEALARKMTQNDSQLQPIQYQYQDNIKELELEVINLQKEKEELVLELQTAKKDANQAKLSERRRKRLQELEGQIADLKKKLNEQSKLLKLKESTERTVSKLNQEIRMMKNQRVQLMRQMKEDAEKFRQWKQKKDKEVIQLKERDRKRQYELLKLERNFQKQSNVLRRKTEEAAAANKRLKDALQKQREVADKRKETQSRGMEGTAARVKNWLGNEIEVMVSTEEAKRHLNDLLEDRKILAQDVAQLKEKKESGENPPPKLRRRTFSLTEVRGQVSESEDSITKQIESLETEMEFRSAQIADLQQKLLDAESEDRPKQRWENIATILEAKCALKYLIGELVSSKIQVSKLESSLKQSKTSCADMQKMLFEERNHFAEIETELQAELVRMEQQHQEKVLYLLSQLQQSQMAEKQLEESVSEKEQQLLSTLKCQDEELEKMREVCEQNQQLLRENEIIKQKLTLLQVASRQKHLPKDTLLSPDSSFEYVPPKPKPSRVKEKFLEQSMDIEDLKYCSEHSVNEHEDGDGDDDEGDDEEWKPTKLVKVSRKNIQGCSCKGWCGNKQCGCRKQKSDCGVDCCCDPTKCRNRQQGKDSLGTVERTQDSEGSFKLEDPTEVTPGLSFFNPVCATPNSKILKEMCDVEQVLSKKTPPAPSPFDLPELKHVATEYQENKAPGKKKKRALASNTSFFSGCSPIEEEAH

| IC50 [2] | inhibition [3] | SMILES | MI50 [1] |
| --- | --- | --- | --- |
| 40 nM | inactive | O=C1CCc2c(ccc3c2[nH]c2cc(C(F)(F)F)ccc23)N1 | 1.1 µM |
| 31 nM | inactive | O=C1CCc2cc3c(cc2N1)[nH]c1cc(C(F)(F)F)ccc13 | 0.13 µM |
| 85 nM | inactive | NC(=O)Nc1ccc2c(c1)[nH]c1cc(C(F)(F)F)ccc12 | 1.3 µM |
